{"source": "ChEMBL document CHEMBL4699441", "about": "“Identification and Preclinical Evaluation of the Bicyclic Pyrimidine γ-Secretase Modulator BMS-932481” (ACS Med Chem Lett, 2019)", "key": {"[1]": {"experiment": "Ratio of drug level in brain to plasma in triple transgenic LaFerla mouse at 30 mg/kg, po measured after 3 hrs", "format": "ADME, organism-based"}, "[2]": {"experiment": "Reduction in amyloid beta (1 to 42) secretion in brain in triple transgenic LaFerla mouse at 30 mg/kg, po measured after 3 hrs relative to control", "format": "functional", "summary_of_the_method": "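Triple transgenic LaFerla mice (APP Swedish, MAPT P301L, PSEN1 M146V) given 30 mg/kg po; brain Aβ1-42 measured 3 h postdose; n = 3.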"}, "[3]": {"experiment": "Inhibition of amyloid beta (1 to 42) secretion in human H4 cells overexpressing APP incubated for overnight by HTRF analysis", "format": "functional, cell-based"}, "[4]": {"experiment": "Oral bioavailability in Beagle dog incubated for 24 hrs by LC-MS/MS analysis", "format": "ADME, organism-based, Canis lupus familiaris", "conditions": "in vivo"}, "[5]": {"experiment": "Stability in human liver microsomes assessed as remaining compound measured after 10 mins by LC-MS/MS analysis", "format": "ADME, Microsome", "conditions": "read-out: Stabilty", "summary_of_the_method": "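High-throughput microsomal stability: 3 μM substrate, 1 mg/mL microsomal protein, 100 mM sodium phosphate pH 7.4, 37 °C; quenched at 10 min, LC–MS/MS, percent parent remaining reported.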"}, "[6]": {"tested_on": "Homo sapiens", "experiment": "Antialzheimer activity in human assessed as reduction in amyloid beta (1 to 42) AUC at 1.3 mg/kg qd relative to control", "parameters": "scale not given: the % may be the effect or the level left"}, "[7]": {"experiment": "Oral bioavailability in Sprague-Dawley rat incubated for 24 hrs by LC-MS/MS analysis", "format": "ADME, organism-based", "conditions": "in vivo"}, "[8]": {"experiment": "AUC (0 to 24 hrs) in Harlan Sprague-Dawley rat incubated for 24 hrs by LC-MS/MS analysis", "format": "ADME", "parameters": "time 24 hrs", "conditions": "in vivo"}, "[9]": {"target": "Voltage-gated inwardly rectifying potassium channel KCNH2 (Homo sapiens, UniProt Q12809)", "sequence (Q12809 whole entry)": "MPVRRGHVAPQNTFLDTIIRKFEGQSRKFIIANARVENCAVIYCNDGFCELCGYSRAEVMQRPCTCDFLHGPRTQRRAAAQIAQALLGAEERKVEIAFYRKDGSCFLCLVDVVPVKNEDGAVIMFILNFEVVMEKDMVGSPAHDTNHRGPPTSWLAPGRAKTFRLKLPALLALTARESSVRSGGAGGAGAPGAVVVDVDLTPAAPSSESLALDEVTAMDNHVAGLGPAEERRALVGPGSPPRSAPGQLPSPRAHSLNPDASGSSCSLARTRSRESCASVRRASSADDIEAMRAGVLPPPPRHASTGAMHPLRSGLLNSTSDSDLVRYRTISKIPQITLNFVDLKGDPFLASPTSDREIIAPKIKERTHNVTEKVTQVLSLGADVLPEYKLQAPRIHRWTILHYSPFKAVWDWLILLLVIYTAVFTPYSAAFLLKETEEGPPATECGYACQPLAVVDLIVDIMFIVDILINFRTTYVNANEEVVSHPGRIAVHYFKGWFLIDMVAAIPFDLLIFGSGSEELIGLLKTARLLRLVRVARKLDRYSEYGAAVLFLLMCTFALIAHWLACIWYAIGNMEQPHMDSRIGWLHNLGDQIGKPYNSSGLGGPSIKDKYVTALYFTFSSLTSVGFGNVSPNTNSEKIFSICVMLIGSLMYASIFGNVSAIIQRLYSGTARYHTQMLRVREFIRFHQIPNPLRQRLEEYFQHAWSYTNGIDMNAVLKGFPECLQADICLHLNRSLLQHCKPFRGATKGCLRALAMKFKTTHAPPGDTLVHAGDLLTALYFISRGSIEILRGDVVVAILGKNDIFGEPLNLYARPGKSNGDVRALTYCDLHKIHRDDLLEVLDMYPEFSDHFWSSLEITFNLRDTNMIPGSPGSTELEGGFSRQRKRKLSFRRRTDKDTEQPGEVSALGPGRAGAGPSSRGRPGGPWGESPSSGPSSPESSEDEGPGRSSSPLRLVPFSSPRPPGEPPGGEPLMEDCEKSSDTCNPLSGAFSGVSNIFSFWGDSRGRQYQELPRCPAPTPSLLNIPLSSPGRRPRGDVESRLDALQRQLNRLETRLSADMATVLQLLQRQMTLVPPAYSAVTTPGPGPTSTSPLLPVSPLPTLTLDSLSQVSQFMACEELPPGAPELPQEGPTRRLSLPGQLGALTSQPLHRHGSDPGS", "experiment": "Inhibition of human ERG by patch clamp method"}, "[10]": {"experiment": "Reduction in amyloid beta (1 to 42) secretion in brain in Harlan Sprague-Dawley rat at 10 mg/kg, po measured after 3 hrs relative to control", "format": "functional", "summary_of_the_method": "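Sprague–Dawley rats dosed 10 mg/kg po; brain Aβ1-42 measured 3 h postdose; n = 5.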"}, "[11]": {"target": "T1, Solute carrier organic anion transporter family member 1B1 (Homo sapiens, UniProt Q9Y6L6)", "T1 sequence (Q9Y6L6 whole entry)": "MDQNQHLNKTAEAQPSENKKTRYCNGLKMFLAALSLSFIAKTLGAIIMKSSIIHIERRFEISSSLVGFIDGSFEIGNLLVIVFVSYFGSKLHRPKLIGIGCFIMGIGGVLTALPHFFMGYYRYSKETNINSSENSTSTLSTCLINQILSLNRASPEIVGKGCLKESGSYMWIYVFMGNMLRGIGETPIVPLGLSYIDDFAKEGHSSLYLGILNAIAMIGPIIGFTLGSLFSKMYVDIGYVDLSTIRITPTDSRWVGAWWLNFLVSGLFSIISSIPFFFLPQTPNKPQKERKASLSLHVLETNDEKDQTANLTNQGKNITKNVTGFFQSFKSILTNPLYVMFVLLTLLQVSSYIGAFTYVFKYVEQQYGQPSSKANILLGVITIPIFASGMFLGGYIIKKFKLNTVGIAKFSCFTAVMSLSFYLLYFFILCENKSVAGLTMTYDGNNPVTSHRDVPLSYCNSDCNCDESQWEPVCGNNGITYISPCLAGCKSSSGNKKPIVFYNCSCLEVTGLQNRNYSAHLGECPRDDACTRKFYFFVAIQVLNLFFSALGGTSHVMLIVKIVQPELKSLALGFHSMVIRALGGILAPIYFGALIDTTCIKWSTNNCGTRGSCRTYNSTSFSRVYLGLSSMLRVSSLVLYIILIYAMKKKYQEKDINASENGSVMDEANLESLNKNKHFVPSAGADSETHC", "experiment": "Inhibition of OATP1B1 (unknown origin)", "format": "ADME"}, "[12]": {"experiment": "Plasma concentration in triple transgenic LaFerla mouse at 30 mg/kg, po measured after 3 hrs", "format": "ADME, organism-based"}, "[13]": {"experiment": "Octanol/water partition coefficient, logD of the compound at pH 6.5 by shake flask method", "format": "physicochemical", "summary_of_the_method": "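Octanol/water partitioning by shake flask at pH 6.5.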"}, "[14]": {"species": "Rattus norvegicus", "experiment": "Antialzheimer activity in Harlan Sprague-Dawley rat brain assessed as reduction in amyloid beta (1 to 42) AUC relative to control", "format": "functional", "parameters": "scale not given: the % may be the effect or the level left"}, "[15]": {"experiment": "Cardiotoxicity in rabbit assessed as NOAEL by telemetric analysis", "format": "toxicity, Oryctolagus cuniculus"}, "[16]": {"experiment": "Toxicity in rat assessed as hepatocellular necrosis at 10 to 100 mg/kg, po administered for 4 days by histological assay", "format": "organism-based", "conditions": "in vivo, 96 h, dose 10-100 mg/kg, time 4 day"}, "[17]": {"experiment": "Toxicity in rat assessed as increase in unconjugated bilirubin in plasma at 10 to 100 mg/kg, po administered for 4 days", "format": "organism-based", "conditions": "in vivo, 96 h, dose 10-100 mg/kg, time 4 day", "summary_of_the_method": "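Rats dosed orally at 10, 30 and 100 mg/kg for 4 days; plasma inspected and unconjugated bilirubin assessed.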"}, "[18]": {"experiment": "Plasma concentration in Harlan Sprague-Dawley rat at 10 mg/kg, po measured after 3 hrs", "format": "ADME, organism-based"}, "[19]": {"tested_on": "Homo sapiens", "experiment": "Antialzheimer activity in human assessed as reduction in amyloid beta (1 to 42) AUC at 1.3 mg/kg qd relative to control", "parameters": "scale not given: the % may be the effect or the level left", "remark": "listed apart in the source"}, "[20]": {"target": "T2, UDP-glucuronosyltransferase 1A1 (Homo sapiens, UniProt P22309)", "T2 sequence (P22309 whole entry)": "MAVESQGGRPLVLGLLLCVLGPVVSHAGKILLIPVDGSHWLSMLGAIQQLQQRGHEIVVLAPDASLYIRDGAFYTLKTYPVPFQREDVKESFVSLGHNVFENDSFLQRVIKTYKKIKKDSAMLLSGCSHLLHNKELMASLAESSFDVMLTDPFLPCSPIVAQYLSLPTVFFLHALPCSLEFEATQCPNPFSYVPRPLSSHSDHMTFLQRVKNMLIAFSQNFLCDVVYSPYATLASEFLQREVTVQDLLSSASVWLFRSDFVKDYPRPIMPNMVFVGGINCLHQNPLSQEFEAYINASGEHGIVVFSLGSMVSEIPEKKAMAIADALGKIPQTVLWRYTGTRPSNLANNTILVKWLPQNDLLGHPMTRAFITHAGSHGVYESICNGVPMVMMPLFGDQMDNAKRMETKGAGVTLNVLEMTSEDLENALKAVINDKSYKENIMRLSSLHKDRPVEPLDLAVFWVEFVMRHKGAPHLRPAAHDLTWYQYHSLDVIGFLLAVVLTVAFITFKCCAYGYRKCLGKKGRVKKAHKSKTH", "experiment": "Inhibition of human UGT1A1", "format": "ADME"}, "[21]": {"experiment": "Fraction unbound in human plasma measured after 24 hrs by LC-MS/MS analysis", "format": "ADME, cell-free"}, "[22]": {"experiment": "Oral bioavailability in cynomolgus monkey incubated for 24 hrs by LC-MS/MS analysis", "format": "ADME, organism-based, Macaca fascicularis", "conditions": "in vivo"}, "[23]": {"tested_on": "H4", "experiment": "Induction of amyloid beta (1 to 37) secretion in human H4 cells overexpressing APP incubated for overnight by Western blot analysis", "format": "functional, cell-based"}, "[24]": {"experiment": "Suppression of total amyloid beta secretion in human H4 cells overexpressing APP incubated for overnight by Western blot analysis", "format": "ADME, cell-based"}, "[25]": {"tested_on": "H4", "experiment": "Induction of amyloid beta (1 to 38) secretion in human H4 cells overexpressing APP incubated for overnight by Western blot analysis", "format": "functional, cell-based"}}, "note": "Active and inactive are the calls of the source. No cut-off for these calls is given here.", "data": [{"compound": "CNc1nc(Cc2ccccc2)nc(Nc2ccc(-n3cnc(C)c3)c(OC)c2)n1", "values": [{"measurement": "BPR", "setting": "[1]", "result": 0.47}, {"measurement": "inhibition in vivo at 30 mg/kg", "setting": "[2]", "result": 32, "unit": "%"}, {"measurement": "IC50", "setting": "[3]", "result": 31, "unit": "nM"}]}, {"compound": "CNc1nc(Nc2ccc(-n3cnc(Cl)c3)c(OC)c2)nc2c1CC[C@H]2c1ccccc1", "values": [{"measurement": "bioavailability", "setting": "[4]", "result": 64, "unit": "%"}, {"measurement": "remaining at 10 min", "setting": "[5]", "result": 96, "unit": "%"}, {"measurement": "Activity", "setting": "[6]", "result": 25, "unit": "%"}, {"measurement": "F", "setting": "[7]", "result": 49, "unit": "%"}, {"measurement": "AUC(0-t) at 24 h", "setting": "[8]", "result": 7.6, "unit": "µM·h"}, {"measurement": "IC50", "setting": "[9]", "result": 200, "unit": "nM"}, {"measurement": "inhibition in vivo at 10 mg/kg", "setting": "[10]", "result": 59, "unit": "%"}, {"measurement": "IC50", "setting": "[11]", "result": 690, "unit": "nM"}, {"measurement": "inhibition in vivo at 30 mg/kg", "setting": "[2]", "result": 86, "unit": "%"}, {"measurement": "concentration at 3 h", "setting": "[12]", "result": 2100, "unit": "nM"}, {"measurement": "logD", "setting": "[13]", "result": 4.42}, {"measurement": "IC50", "setting": "[3]", "result": 2, "unit": "nM"}, {"measurement": "Activity", "setting": "[14]", "result": 25, "unit": "%"}, {"measurement": "NOAEL", "setting": "[15]", "result": 15, "unit": "µM"}, {"measurement": "Activity", "setting": "[16]", "result": "Toxic"}, {"measurement": "Activity", "setting": "[17]", "result": "Toxic"}, {"measurement": "concentration at 3 h", "setting": "[18]", "result": 1700, "unit": "nM"}, {"measurement": "Activity", "setting": "[19]", "result": 25, "unit": "%"}, {"measurement": "IC50", "setting": "[20]", "result": 1400, "unit": "nM"}, {"measurement": "Fu", "setting": "[21]", "result": 0.1, "unit": "%"}, {"measurement": "bioavailability", "setting": "[22]", "result": 44, "unit": "%"}]}, {"compound": "CNc1nc(Nc2ccc(-n3cncn3)c(OC)c2)nc(-c2ccccc2)n1", "values": [{"measurement": "Activity", "setting": "[23]", "result": "Active"}, {"measurement": "IC50", "setting": "[3]", "result": 120, "unit": "nM"}, {"measurement": "Activity", "setting": "[24]", "result": "Non-Toxic"}, {"measurement": "Activity", "setting": "[25]", "result": "Active"}]}]}
